In the library only some 3.1% were active in any assay of this set; here they are far more common.
ADAM10 inh – inhibits human ADAM10 | O14672 | recombinant ADAM10, EDANS/DABCYL FRET peptide cleavage, 3 h | inhibition, % at 7 µM | 370,000 compounds, 0.62% hits;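 active = inhibition above a per-campaign cutoff equal to the mean of compounds falling between control-based bounds plus 3 SD, cut at about 20% in these data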
Target sequence (O14672 214-748 limits assumed): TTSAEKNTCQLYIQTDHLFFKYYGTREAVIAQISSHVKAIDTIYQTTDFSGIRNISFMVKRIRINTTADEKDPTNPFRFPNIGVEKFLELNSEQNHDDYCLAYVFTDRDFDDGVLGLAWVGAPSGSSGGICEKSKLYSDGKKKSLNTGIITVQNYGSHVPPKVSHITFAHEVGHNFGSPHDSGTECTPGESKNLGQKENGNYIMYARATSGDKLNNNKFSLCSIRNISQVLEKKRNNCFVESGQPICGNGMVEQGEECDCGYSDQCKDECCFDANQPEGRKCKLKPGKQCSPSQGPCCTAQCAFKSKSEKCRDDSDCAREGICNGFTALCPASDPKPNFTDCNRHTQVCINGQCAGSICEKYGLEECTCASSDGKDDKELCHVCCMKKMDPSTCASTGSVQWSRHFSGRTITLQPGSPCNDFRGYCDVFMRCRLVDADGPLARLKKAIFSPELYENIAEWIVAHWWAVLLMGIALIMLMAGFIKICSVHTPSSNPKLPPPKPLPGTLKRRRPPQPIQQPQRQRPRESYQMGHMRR
aDG glyco up – alpha-DG glycosylation activation | 360,000 compounds, 0.22% hits | Pro5-aDG cells, alpha-DG glycosylation AlphaScreen (IIH6); 0% Pro5, 100% B10-LARGE cell signal | activation, % at 10 µM | AID 624168;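 active = activation of at least 8% versus controls, or a plate z-score of at least 8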;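 note: Pro5 are CHO cells carrying HIG-tagged alpha-DG that lacks glycosylation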
ADAM17 inh – ADAM17 inhibition, QFRET primary screen; recombinant ADAM17, EDANS/DABCYL FRET peptide cleavage; inhibition, % at 6.95 µM; P78536; AID 720648; 370,000 compounds, 0.83% hits;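 active = inhibition above the mean of compounds lying between control limits plus 3 SD, set per campaign, cut at about 8.5% in these data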
MPTP block – blocks calcium-induced mitochondrial swelling; AID 602449; inhibition, % at 10 µM; isolated mouse mitochondria, Ca2+ swelling absorbance, 30 min; 360,000 compounds, 1.4% hits;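 active = inhibition of 50% or more, scaled per plate between neutral and stimulator controls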
Lipid droplet – modulators of hepatic lipid droplet formation; AML12 mouse hepatocytes, oleate lipid droplets, BODIPY imaging; inhibition, % at 6.5 µM; 240,000 compounds, 0.4% hits;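 active = lipid droplet intensity inhibited by at least 50%, with more than 500 cells counted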
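Test system: AML12 hepatocytes (mouse); reagent: oleate loading, 100 µM; dosing: one dose, 6.5 µM compound; incubation: overnight exposure; signal: fluorescence imaging, 20x objective, two fields per well; read-out basis: % inhibition of corrected integrated BODIPY droplet signal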
V-ATPase pH – yeast V-ATPase proton transport regulation by pHLuorin. S. cerevisiae, pHLuorin cytosolic pH fluorescence. response, % at 10 µM. 350,000 compounds, 0.37% hits; in the data active = response mostly above about 7.3%, no sharp cut-off; inactive = mostly below about 5.4%; note: actives read high
Lipid drop inh – confirmation of inhibitors of hepatic lipid droplet formation | shares compounds with Lipid droplet | AML12 mouse hepatocytes, BODIPY lipid droplet imaging; droplets induced with 100 µM oleic acid | inhibition, % at 5.2 µM | 870 compounds, 65% hits | AID 463183;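 active = inhibition of lipid droplet metric at least 50%, with more than 300 cells in each of four replicates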
AML12 cytotox – counter-screen for cytotoxicity in AML12 mouse hepatocytes | 870 compounds, 3% hits | DAPI nuclear morphology cytotoxicity imaging; stronger effect = higher value; cells fed 100 µM oleate overnight | z-score at 5 µM | shares compounds with Lipid droplet; in the data active = z-score above about 6.3;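 note: compound exposure lasted overnight at 37 °C before fixation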
AML12 tox conf – AML12 hepatocyte cytotoxicity, confirmed | shares compounds with Lipid droplet | AML12 mouse hepatocyte viability, ATP luminescence; cells loaded with 100 µM oleic acid | AID 463219 | 530 tested, under 10 active | cytotoxicity, % at 50 µM;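 active = cytotoxicity above 50% in each of four replicates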;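 note: compound exposure lasted overnight at 37 °C before the ATP read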
Each line names hits and unclear results; the compound was inactive in the other large screens (follow-up assays come after a bar, where shown).

Cc1c(C(=O)NN)[nH]c2ccc([N+](=O)[O-])cc12	none
COc1ccc(Cl)cc1CNCCCSc1ncccn1	Lipid droplet 50 | Lipid drop inh inactive | AML12 cytotox inactive
NC(=O)N/N=C/c1ccc(-c2ccc([N+](=O)[O-])cc2)o1	Lipid droplet 55 | Lipid drop inh inactive | AML12 cytotox inactive
Cc1c(CCO)c(=O)n2c([nH]c3ccccc32)c1C#N	none (no result: Lipid droplet)
COc1ccc(C2CC(c3cccs3)=NN2C(=O)CSc2nc3ccccc3s2)cc1 (stereo unspecified)	Lipid droplet 74 | Lipid drop inh 101 | AML12 cytotox inactive | AML12 tox conf inactive
CCCCCCCNC(=O)C1(CC2CC(c3ccc(Cl)cc3)=NO2)CCN(C(=O)c2cc(OCC)c(OCC)c(OCC)c2)CC1 (stereo unspecified)	Lipid droplet 50 | Lipid drop inh 90 | AML12 cytotox inactive | AML12 tox conf inactive
COC(=O)[C@]12C[C@H](CC(=O)N3CCN(C(=O)C4CC4)CC3)C(=O)N(Cc3ccco3)C1=C[C@H](C(C)(C)C)O[C@@H]2C	none (no result: aDG glyco up, MPTP block, Lipid droplet, V-ATPase pH)
Cc1ccnc(NC(=S)N2CCC(Nc3cccc(C(F)(F)F)c3)CC2)c1	none (no result: aDG glyco up, MPTP block, Lipid droplet, V-ATPase pH)
CCCCNC(=O)c1ccc2c(c1)N(C)C(=O)c1ccccc1S2	Lipid droplet 78 | Lipid drop inh 71 | AML12 cytotox inactive | AML12 tox conf inactive
c1ccc(NCc2ccncc2)cc1	Lipid droplet 55 | Lipid drop inh inactive | AML12 cytotox inactive
CCCCCC(/C=N/Nc1ccc(S(=O)(=O)N2CCOCC2)cc1[N+](=O)[O-])=C\c1ccccc1	Lipid droplet 61 | Lipid drop inh inactive | AML12 cytotox inactive
O=C(CCc1ccccc1)N[C@H]1[C@@H](OC(=O)c2ccco2)CCC[C@@]12C(=O)N(Cc1ccccc1)c1ccccc12	none (no result: aDG glyco up, MPTP block, Lipid droplet, V-ATPase pH)
CS(=O)(=O)N(CC(=O)Nc1cccc(Br)c1)Cc1ccccc1	Lipid droplet 52 | Lipid drop inh 84 | AML12 cytotox inactive | AML12 tox conf inactive
O=C(Nc1cccc(O)c1)c1cc(-c2ccccc2Cl)on1	none
O=c1[nH]c(=O)n(Cc2ccccc2)c2nc(-c3ccc(Oc4ccc(F)cc4)c([N+](=O)[O-])c3)n(CCO)c12	Lipid droplet 64 | Lipid drop inh 71 | AML12 cytotox inactive | AML12 tox conf inactive
CCOC(=O)[C@@]12CN(C(=O)OC(C)(C)C)CC=C1N(Cc1ccc(OC)cc1)C(=O)[C@H]2CC(=O)NCc1cccc2ccccc12	none (no result: aDG glyco up, MPTP block, Lipid droplet, V-ATPase pH)
CCOc1ccc(C(=O)Nc2ccc(NC(=S)NC(=O)CC)cc2)cc1Cl	Lipid droplet 50 | Lipid drop inh 102 | AML12 cytotox inactive | AML12 tox conf inactive
C[C@H](CO)N1C[C@H](C)[C@@H](CN(C)Cc2ccc(C(=O)O)cc2)Oc2c(NC(=O)C3CC3)cccc2C1=O	none (no result: Lipid droplet)
COc1ccc(/C=C/C(=O)NCC2COc3ccccc3O2)c(OC)c1 (stereo unspecified)	Lipid droplet 65 | Lipid drop inh 84 | AML12 cytotox inactive | AML12 tox conf inactive
C[C@H]1CCCN1c1cccc2c1S(=O)(=O)N1CC[C@H](C1)O2	none (no result: aDG glyco up, MPTP block, Lipid droplet, V-ATPase pH)
CCCCCCCCN1C(=O)[C@@H](CC(=O)N2CCOCC2)C[C@@]2(C(=O)OC)C1=C[C@H](COCc1ccccc1)O[C@@H]2C	none (no result: aDG glyco up, MPTP block, Lipid droplet, V-ATPase pH)
CCOc1ccc2ccccc2c1/C=N/NC(=O)CNC(=O)C(c1ccccc1)c1ccccc1	Lipid droplet 82 | Lipid drop inh 92 | AML12 cytotox inactive | AML12 tox conf inactive
CCCCc1ccc(-c2csc(/C(C#N)=C\c3ccc(C)o3)n2)cc1	none (no result: Lipid droplet)
Cc1ccc(NC(=O)CCCc2c[nH]c3ccccc23)nc1	Lipid droplet 83 | Lipid drop inh inactive | AML12 cytotox inactive
CC(C)CCNC(=O)c1ccc2c(c1)N(C)C(=O)c1ccccc1S2	Lipid droplet 87 | Lipid drop inh 87 | AML12 cytotox inactive
CCc1cc(C(=O)N2CCc3c([nH]c4ccccc34)C2c2ccc(OC)cc2F)no1 (stereo unspecified)	Lipid droplet 69 | Lipid drop inh 81 | AML12 cytotox inactive | AML12 tox conf inactive
COc1cccc(O[C@H]2C=C[C@@H](c3ccccc3)O[C@@H]2CO)c1	none (no result: aDG glyco up, MPTP block, Lipid droplet, V-ATPase pH)
Oc1[nH]c2ccccc2c1N=Nc1nc(Nc2ccccc2)nc(N2CCOCC2)n1	Lipid droplet 60 | Lipid drop inh inactive | AML12 cytotox 20
CCOC(=O)Nc1sc(C)nc1-c1ccccc1	none (no result: Lipid droplet)
CCCC(=O)Nc1ccc(Sc2ccc([N+](=O)[O-])cc2)cc1	none
CN(C)CCCN(C(=O)c1ccc2ccccc2c1)c1nc2cc3c(cc2s1)OCO3	Lipid droplet 55 | Lipid drop inh inactive | AML12 cytotox inactive
CCOC(=O)C1(Cc2ccccc2)CCN(Cc2ccnc3ccccc23)CC1	none (no result: aDG glyco up, MPTP block, Lipid droplet, V-ATPase pH)
Cc1cccc(NC(=O)[C@H](C)NC(=O)[C@@H]2Cc3ccccc3CN2C(=O)OC(C)(C)C)c1	Lipid droplet 62 | Lipid drop inh 100 | AML12 cytotox inactive | AML12 tox conf inactive
CCN(CC)C(=O)CNc1nnnn1-c1ccccc1	none (no result: aDG glyco up, MPTP block, Lipid droplet, V-ATPase pH)
OC1CCC(NC(=S)Nc2ccc(SC(F)F)cc2)CC1 (stereo unspecified)	none
O=C(Nc1ccc(Cl)cc1C(=O)NCc1cccnc1)c1ccc(Cl)cc1Cl	Lipid droplet 66 | Lipid drop inh 88 | AML12 cytotox inactive
CCN(CC)S(=O)(=O)c1ccc(S(=O)(=O)N(CC(=O)Nc2ccccc2)Cc2ccco2)cc1	Lipid droplet 62 | Lipid drop inh 96 | AML12 cytotox inactive | AML12 tox conf inactive
Cn1c(CNc2ccccc2F)nc2ccccc21	none (no result: aDG glyco up, MPTP block, Lipid droplet, V-ATPase pH)
C=C(C)C1CC=C(C)/C(=N/Nc2ccccc2[N+](=O)[O-])C1 (stereo unspecified)	Lipid droplet 78 | Lipid drop inh 115 | AML12 cytotox inactive | AML12 tox conf inactive
COC(=O)C[C@@H]1CC[C@@H]2[C@@H](COc3ccc(NC(=O)Nc4cccc(Cl)c4)cc3C(=O)N2C)O1	none (no result: aDG glyco up, MPTP block, Lipid droplet, V-ATPase pH)
O=C(CCc1ccccc1)N[C@H]1[C@H](OCc2ccccc2)CCC[C@@]12C(=O)N(Cc1ccccc1)c1ccccc12	none (no result: aDG glyco up, MPTP block, Lipid droplet, V-ATPase pH)

Screening data deposited in PubChem by several laboratories.
